Data: ChEMBL document CHEMBL1123708, “Resolved cis- and trans-2-amino-5-methoxy-1-methyltetralins: central dopamine receptor agonists and antagonists” (1987)
Active and inactive are the calls of the source. The rule behind the calls is not given here.

Tests used:
Rattus norvegicus [1] = experiment: Change in rectal temperature induced by DiPr-5,6-ADTN at a dose of 204 umol/kg of compound by subcutaneous administration; format: functional
How it was run: (§1)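 Rats received DiPr-5,6-ADTN (0.25 μmol/kg sc) 100 min and test compound sc 40 min before death. Rectal temperature change (°C) was recorded between 60 and 100 min after DiPr-5,6-ADTN. Values are mean ± SEM, n = 4, with Student's t test vs DiPr-5,6-ADTN alone.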

Rattus norvegicus [2] = experiment: ((+)-UH-232) induced locomotor stimulation was determined in non pretreated rats at a dose of 204 umol/kg by subcutaneous administration; format: functional
Rattus norvegicus [3] = experiment: Induced locomotor stimulation was determined in non pretreated rats at a dose of 13 umol/kg by subcutaneous administration; format: functional
Rattus norvegicus [4] = experiment: In vivo DOPA accumulation in non pre-treated rat striatal system following s.c. administration.; format: functional; conditions: sc
How it was run: (§2)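 Rats without pretreatment received test drug sc 65 min and NSD 1015 (100 mg/kg ip) 30 min before death, with saline controls. DOPA was measured in limbic or striatal tissue. Dose for half-maximal change was estimated from 4-5-dose curves (n = 3-5), maximal level as % of control.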

Rattus norvegicus [5] = experiment: ((+)-UH-232) induced locomotor stimulation was determined in non pretreated rats at a dose of 52 umol/kg by subcutaneous administration; format: functional
Rattus norvegicus [6] = experiment: Locomotory activity was determined in non pretreated rats at a dose of 3.2 umol/kg by subcutaneous administration; format: functional
How it was run: (§3)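 Untreated rats received test drug sc 5 min before a 30-min session in photocell motility meters, with accumulated counts recorded. Activity is expressed as percent of saline controls, mean ± SEM, n = 3-5. Gross behaviour was observed through a semitransparent mirror. Differences from saline controls were assessed by Student's t test.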

Rattus norvegicus [7] = experiment: Change in rectal temperature induced by DiPr-5,6-ADTN at a dose of 52 umol/kg of compound by subcutaneous administration; format: functional; how it was run: as §1
Rattus norvegicus [8] = experiment: Change in rectal temperature induced by DiPr-5,6-ADTN at a dose of 13 umol/kg of compound by subcutaneous administration; format: functional; how it was run: as §1
Rattus norvegicus [9] = experiment: In vivo DOPA accumulation in non pre-treated rat limbic system following s.c. administration.; format: functional; conditions: sc; how it was run: as §2
[10] = biological target: T1, Dopamine receptor (Rattus norvegicus) (UniProt P25115+P19020+P30729+P18901+P61169); experiment: In vivo displacement of DiPr-5,6-ADTN from Dopamine receptors in rat striatum; format: organism-based
[11] = biological target: T1, Dopamine receptor (Rattus norvegicus); experiment: Ability to displace the Dopamine receptor agonist DiPr-5,6-ADTN from rat striatal binding sites in vivo at a dose of 52 umol/kg by subcutaneous administration; format: organism-based
Rattus norvegicus [12] = experiment: Induced locomotor stimulation in non pre-treated rats by 52 umol/kg s.c. administration.; format: functional
[13] = biological target: T1, Dopamine receptor (Rattus norvegicus); conditions: 13 uM
Rattus norvegicus [14] = experiment: Induced locomotor stimulation was determined in non pretreated rats at a dose of 204 umol/kg by subcutaneous administration; format: functional
Rattus norvegicus [15] = experiment: Change in rectal temperature induced by DiPr-5,6-ADTN at a dose of 3.2 umol/kg of compound by subcutaneous administration; format: functional; how it was run: as §1
Rattus norvegicus [16] = experiment: Induced locomotor stimulation in non pre-treated rats by 13 umol/kg s.c. administration.; format: functional
Rattus norvegicus [17] = experiment: Induced locomotor stimulation was determined in non pretreated rats at a dose of 52 uM/kg by subcutaneous administration; format: functional; how it was run: as §3
Rattus norvegicus [18] = experiment: In vivo DOPA accumulation in reserpine pretreated rat limbic system by subcutaneous administration; I denotes inactive; format: functional, organism-based
How it was run: (§4)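 Rats received reserpine (5 mg/kg sc) 18 h, test drug sc 60 min and NSD 1015 (100 mg/kg ip) 30 min before death, with saline controls. Limbic or striatal DOPA was measured. Dose for half-maximal decrease was estimated from 4-7-dose curves (n = 3-5), minimal level as % of control.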

Rattus norvegicus [19] = experiment: ((+)-UH-232) induced locomotor stimulation was determined in non pretreated rats at a dose of 3.2 umol/kg by subcutaneous administration; format: functional
Rattus norvegicus [20] = experiment: Locomotory activity was determined in reserpine pretreated rats at a dose of 52 umol/kg by subcutaneous administration. Value is the accumulation counts/30 min; format: functional
How it was run: (§5)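 Rats were given reserpine 5 mg/kg sc 18 h beforehand, then test drug sc immediately before the activity session. Motor activity was recorded by photocells in motility meters as accumulated counts over 30 min, mean ± SEM, n = 3-4. Gross behaviour was watched for signs of stimulation. Reserpine-only controls were included.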

Rattus norvegicus [21] = experiment: In vivo DOPA accumulation in reserpine pretreated rat striatum system by subcutaneous administration; I denotes inactive; format: functional, organism-based; how it was run: as §4
[22] = biological target: T1, Dopamine receptor (Rattus norvegicus); conditions: 204 uM
[23] = biological target: T1, Dopamine receptor (Rattus norvegicus); experiment: Ability to displace the Dopamine receptor agonist DiPr-5,6-ADTN from rat striatal binding sites in vivo at a dose of 52 uM/kg by subcutaneous administration; format: organism-based
Rattus norvegicus [24] = experiment: Locomotory activity was determined in non pretreated rats at a dose of 52 umol/kg by subcutaneous administration; format: functional; how it was run: as §3
Rattus norvegicus [25] = experiment: ((+)-UH-232) induced locomotor stimulation was determined in non pretreated rats at a dose of 13 umol/kg by subcutaneous administration; format: functional
Rattus norvegicus [26] = experiment: Change in rectal temperature induced by DiPr-5,6-ADTN at a dose of 13 subcutaneous administration; format: functional; how it was run: as §1
Rattus norvegicus [27] = experiment: Induced locomotor stimulation was determined in non pretreated rats at a dose of 3.2 umol/kg by subcutaneous administration; format: functional; how it was run: as §3
[28] = biological target: T1, Dopamine receptor (Rattus norvegicus); experiment: Ability to displace the Dopamine receptor agonist DiPr-5,6-ADTN from rat striatal binding sites in vivo at a dose of 13 umol/kg by subcutaneous administration; format: organism-based
Rattus norvegicus [29] = experiment: Induced locomotor stimulation was determined in non pretreated rats at a dose of 52 umol/kg by subcutaneous administration; format: functional; how it was run: as §3
Rattus norvegicus [30] = experiment: In vivo DOPA accumulation in reserpine pretreated rat striatum system by subcutaneous administration; format: functional; conditions: sc; how it was run: as §4
Rattus norvegicus [31] = experiment: In vivo DOPA accumulation in reserpine pretreated rat limbic system by subcutaneous administration; format: functional; conditions: sc; how it was run: as §4
Rattus norvegicus [32] = experiment: Locomotory activity was determined in reserpine pretreated rats at a dose of 125 umol/kg by subcutaneous administration. Value is the accumulation counts/30 min; format: functional; how it was run: as §5

| Structure (SMILES) | ED50 (Rattus norvegicus [4]) | Activity (Rattus norvegicus [5]) | Activity (Rattus norvegicus [6]) | Temperature (Rattus norvegicus [7]) | ED50 (Rattus norvegicus [9]) | Binding [10] | Binding [11] | Activity (Rattus norvegicus [12]) | Body temp change (Rattus norvegicus [7]) | Activity (Rattus norvegicus [16]) | Activity (Rattus norvegicus [17]) | Body temp change (Rattus norvegicus [8]) | Binding [23] | further results |
| --- | --- | --- | --- | --- | --- | --- | --- | --- | --- | --- | --- | --- | --- | --- |
| CCCN[C@@H]1CCc2c(OC)cccc2[C@@H]1C | 4.4 µmol/kg | 54% | 132% | 1.05 °C | 4.6 µmol/kg | 85% | 41% | 159% |  |  |  |  |  | Temperature (Rattus norvegicus [1]): 0.47 °C; Activity (Rattus norvegicus [2]): 29%; Activity (Rattus norvegicus [3]): 95%; Temperature (Rattus norvegicus [8]): 1.3 °C |
| CCCN(CCC)[C@@H]1CCc2c(OC)cccc2[C@@H]1C | 9.6 µmol/kg |  | 152% |  | 12.8 µmol/kg | 83% |  | 70% | 0.45 °C | 78% | 24% | 1.4 °C | 34% | Body temp change (Rattus norvegicus [1]): 0.45 °C; Binding [13]: 61%; Activity (Rattus norvegicus [14]): 22%; Body temp change (Rattus norvegicus [15]): -0.03 °C; ED50 (Rattus norvegicus [18]): inactive; Activity (Rattus norvegicus [19]): 105%; Activity (Rattus norvegicus [20]): 4 counts/30 min; ED50 (Rattus norvegicus [21]): inactive; Binding [22]: 31% |
| COc1cccc2c1CC[C@@H](N(C)C)[C@H]2C | 2.9 µmol/kg | 8% | 100% | 0.28 °C | 2.2 µmol/kg | 60% | 14% |  |  |  |  |  |  | Activity (Rattus norvegicus [24]): 9%; Activity (Rattus norvegicus [25]): 15%; Temperature (Rattus norvegicus [15]): -0.15 °C; Temperature (Rattus norvegicus [26]): 1.6 °C; Activity (Rattus norvegicus [27]): 62%; Binding [28]: 40% |
| CCN(CC)[C@@H]1CCc2c(OC)cccc2[C@@H]1C | 2.9 µmol/kg |  | 100% |  | 5.5 µmol/kg | 44% |  | 46% | 1.4 °C | 40% |  | 1.2 °C | 28% | Activity (Rattus norvegicus [29]): 14% |
| CCCN[C@H]1CCc2c(O)cccc2[C@H]1C |  |  |  |  |  |  |  |  | -0.45 °C |  | 80% |  | 66% | ED50 (Rattus norvegicus [30]): 5 µmol/kg; ED50 (Rattus norvegicus [31]): 4 µmol/kg; Activity (Rattus norvegicus [32]): 26% |
